In the library only some 3.5% were active in any assay of this set; here they are far more common.
Yeast lifespan up – compounds extending yeast replicative lifespan, primary screen, S. cerevisiae, OD615 | AID 775, 2007 | S. cerevisiae growth with nicotinamide; deaD strain in restrictive glucose medium | hit rate 0.68% among 130,000 | inhibition of the nicotinamide effect, % at 10 µM;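 active means inhibition above a set limit, placed 3 SD over the median of all compounds, cut at about 26% in these data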;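 further: 0% = nicotinamide-treated wells and 100% = cells grown without nicotinamide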
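System: DeaD-strain S. cerevisiae / Buffer or medium: CSMM-D, restrictive glucose (dextrose) synthetic minimal medium / Probe or stimulus: nicotinamide, 1.5 mM, co-present with compound / Compound: one concentration, 10 µM, DMSO 0.25% / Incubation: 48 h compound exposure at 30 °C, humidified / Technique: optical density (absorbance) at 615 nm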
RAM network inh – inhibitors of the yeast RAM network, primary screen, dse1pr::URA3 reporter, 5-FOA selection | S. cerevisiae dse1pr::URA3 reporter, 5-FOA growth OD615, 2 d; analog-sensitive cbk1-as2 kinase mutant strain | inhibition, % at 50 µM | hit rate 1.8% among 190,000 | AID 868, 2007;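 active means inhibition above a set limit, 3 SD over mean compound inhibition, cut at about 8.4% in these data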;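 further: 0% = DMSO-only wells with no growth and 100% = 10 µM 1-NA-PP1 full growth; inhibition rescues growth on 5-FOA so higher OD means more RAM inhibition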
HMGR II inh – inhibitors of E. faecalis class II HMGR, primary screen, biochemical, Enterococcus faecalis. HMG-CoA reductase (Enterococcus faecalis, mvaE). purified E. faecalis HMGR, NADPH absorbance 340 nm kinetic. inhibition, % at 10 µM. hit rate 0.41% among 190,000. AID 1066, 2008;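 active means inhibition above a set limit, the median over all tested compounds plus 3 SD, cut at about 9.5% in these data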;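 further: enzyme runs in reverse so mevalonate oxidation gives rising NADPH absorbance; 0% = complete reaction with DMSO and 100% = background rate lacking mevalonate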
MT stabilize HCS – microtubule stabilizers in HeLa cells, primary screen, imaging, high-content imaging | HeLa tubulin immunostaining HCS, 24 h; share of cells brighter than vehicle mean+2SD | % tubulin-high responders, % at 10 µM | hit rate 0.83% among 200,000 | AID 2205, 2009;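 active means plate Z-score above 3 for both tubulin-high and condensed-nucleus cell shares, with cell loss under 80%, at 10 µM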;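 further: anti alpha tubulin signal scored within the nucleus-defined area of each cell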
bCat nuc transl – modulators of beta-catenin nuclear translocation, primary screen, imaging, HeLa cells, immunofluorescence, high-content; nuclear translocation activity, % at 5 µM; hit rate 0.3% among 190,000; AID 1665, 2009;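 active means nuclear translocation activity above 50% at 5 µM, with a well cell count of 50 or more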;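 further: per-cell ratio of nuclear to cytoplasmic median beta-catenin stain intensity; plate controls were DMSO negative control for no effect and GSK-3 inhibitor IX positive control for full effect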
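Assay system: human HeLa cells, native beta-catenin; doses: 5 µM primary, 0.02–20 µM confirmation; incubation: compound treatment 24 h, 37°C, 5% CO2; technique: fluorescence imaging of beta-catenin antibody stain plus DAPI; measure: % activation, nuclear-to-cytoplasmic median beta-catenin signal ratio per cell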
Yeast growth inh – growth inhibitors of yeast BB579 in restrictive medium, primary screen, yeast lifespan-shortening project, S. cerevisiae. hit rate 0.51% among 140,000. OD615, 48 h. inhibition, % at 10 µM;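 active means inhibition above a set limit, 3 SD over the mean compound inhibition, cut at about 44% in these data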
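test system = yeast BB579 (DeaD) | buffer or medium = restrictive CSMM-D medium | doses = single compound dose of 10 µM, 0.25% DMSO final | times = 4 h preincubation and 48 h exposure at 30 °C | technique = culture absorbance at 615 nm | benchmarks = amphotericin B 10 µg/mL, positive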
RAM efflux-def – 5-FOA growth of efflux-deficient control yeast, dose response, counter-screen for RAM network inhibitor project, S. cerevisiae, OD615; shares compounds with RAM network inh; S. cerevisiae efflux-deficient reporter strain, 5-FOA growth OD615, 2 days; max inhibition, %; 1,200 tested, under 10 active; AID 1305, 2008; call rule not given here;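 further: plate controls were vehicle for no effect and reference inhibitor for full effect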
Starred values were filed as active, the others as inactive; . = not tested or not shown.

SMILES	Yeast lifespan up	RAM network inh	HMGR II inh	MT stabilize HCS	bCat nuc transl	Yeast growth inh	RAM efflux-def
CC(=O)c1ccc(NC(=S)NC2CCCC(C)C2C)cc1 (stereo not drawn)	.	20.4*	0.8	5.2	-5.9	.	2.4
CN(C)c1ccc(N=Nc2ccccc2C(=O)OCC(=O)NCC2CCCCC2)cc1	14.8	24.7*	2.6	1.6	-1.0	-27.0	3.4
COCCNC(=S)N(CCc1c(C)[nH]c2ccc(F)cc12)Cc1cccs1	.	12.4*	1.2	1.9	0.2	.	1.3
O=C(CCc1nc2ccccc2s1)N1CCN(c2ccccc2)CC1	.	0.4	-0.6	4.3	-2.1	.	.
O=C(NCCOc1ccccc1)c1cc(C(=O)NCCOc2ccccc2)cc([N+](=O)[O-])c1	0.4	13.7*	-0.9	2.3	1.0	-67.5	2.7
COc1ccccc1N1CCN(C(=O)CCCCCn2c(=O)[nH]c3ccsc3c2=O)CC1	.	-0.8	-3.8	3.1	-1.6	.	.
Cc1ccc(C(=O)Nc2cc(Cl)ccc2N2CCCCC2)s1	-6.4	14.4*	-4.2	1.4	.	-11.7	2.0
Cn1cnnc1SC1c2cccc3cccc(c23)C1NS(=O)(=O)c1ccc(Cl)cc1 (stereo not drawn)	5.0	11.9*	-3.8	1.4	-4.1	-31.7	1.7
O=C(COC(=O)Cc1ccccc1F)Nc1cccc(S(=O)(=O)NC2=NCCCCC2)c1	.	1.2	-6.1	2.3	-3.5	.	.
COc1cc(/C=C2\C(=O)ON=C2c2ccccc2)cc(Cl)c1O	.	-1.2	0.9	2.4	-5.2	.	.
CCc1sc(C(=O)Nc2cc(Cl)ccc2N2CCCCC2)cc1C	-8.7	13.9*	0.8	2.1	.	-23.4	4.2
C=CCn1c(SCCC)nc2sc3c(c2c1=O)CCc1ccccc1-3	4.5	14.8*	2.1	1.8	-1.3	-24.6	3.1
COc1ccc(Nc2nc3c(C)cccc3cc2C#N)c(OC)c1	6.6	12.2*	-3.5	5.1	0.0	-35.6	4.7
CC(=O)c1ccc(NC(=O)C(C)Nc2ccc(Cl)cc2)cc1 (stereo not drawn)	.	-0.5	-0.3	3.8	-0.1	.	.
CCOC(=O)c1cnc(SC)nc1Nc1cccc(F)c1	-9.8	15.6*	-2.6	4.9	-3.7	-19.6	2.2
COc1ccc(-c2cc(C(=O)Nc3ccc(S(=O)(=O)Nc4onc(C)c4C)cc3)c3ccccc3n2)cc1	.	.	.	.	-3.9	.	.
COc1ccc(Br)cc1CSC(=N)N	.	0.9	-5.6	1.4	-0.7	.	.
COc1ccc2c(C)cc(SCC(=O)c3ccc4c(c3)OCO4)nc2c1	-11.8	12.1*	0.4	2.3	2.3	-15.4	5.4
Nc1ccc2nc(NC(=O)C3CCCCC3)sc2c1	.	0.4	-4.8	5.5	2.6	.	.
Cc1cc(=O)[nH]c(SCC(=O)NCC2CCCO2)n1 (stereo not drawn)	.	.	.	.	-0.4	.	.
COc1ccccc1-c1ccc(/C=C2/C=C(CC(C)C)OC2=O)o1	6.0	14.2*	3.9	5.0	-1.6	-35.7	9.9
Cc1ccccc1OCC(=O)Nc1cccc(N(C)S(C)(=O)=O)c1	-20.1	0.5	-1.1	3.1	-0.5	-37.3	.
Cc1ccnc(NS(=O)(=O)c2cc(C(F)(F)F)ccc2Cl)c1	.	.	.	.	-0.7	.	.
CCOC(=O)c1cnc(-n2nc(C)cc2C)nc1Nc1ccccc1OC	-0.1	2.3	4.6	4.0	-3.3	-32.6	.
Cc1cc(NC(=O)CSc2nnc(-c3ccncc3)n2-c2ccc(F)cc2)no1	.	-0.1	-2.7	3.2	0.3	.	.
SMILES	Yeast lifespan up	RAM network inh	HMGR II inh	MT stabilize HCS	bCat nuc transl	Yeast growth inh	RAM efflux-def
N#CC1=C(N)NC(SCc2ccccc2)=C(C#N)C12CCCC2	0.7	3.6	-0.7	16.8	5.9	-44.3	.
CCOC(=O)c1cc(NC(=O)c2ccccc2)c(=O)n2c1oc1ccccc12	.	1.6	-1.4	6.5	0.7	.	.
O=C(CCCn1c(SCc2cccc(F)c2)nc2ccccc2c1=O)NCC1CCCO1 (stereo not drawn)	.	16.0*	-4.4	1.8	.	.	1.3
O=C(NCc1ccco1)/C(=C\c1ccco1)NC(=O)c1cccs1	.	2.3	-9.7	2.1	-0.4	.	.
COc1cc(-c2nnc(SCC(=O)c3ccc(C)cc3)o2)cc(OC)c1OC	-6.8	1.3	-4.1	5.0	1.5	-8.1	.
CC(=O)NC1C(OCc2ccccc2)OC2COC(c3ccccc3)OC2C1OCC(=O)O (stereo not drawn)	.	2.7	1.0	1.4	-0.1	.	.
COc1cc(C(=O)O)ccc1OCc1c(C)noc1C	-1.2	2.2	0.6	1.3	1.6	-39.6	.
CCn1c(=NC(=O)C2COc3ccccc3O2)sc2c(OC)ccc(OC)c21 (stereo not drawn)	.	.	.	.	-0.5	.	.
C[N+]1(CC(O)COCC2COc3ccccc3O2)CCOCC1 (stereo not drawn)	.	0.0	-3.1	2.2	1.7	.	.
O=C(CCC(=O)N(CC(=O)NC1CCCC1)Cc1cccs1)Nc1nccs1	.	0.6	2.5	1.1	2.4	.	.
CCCCOc1ccc(C(=O)N/C(=C\c2cccc([N+](=O)[O-])c2)C(=O)OCc2ccco2)cc1	9.2	11.4*	6.2	3.2	-1.5	-33.6	1.7
CCc1cc2c(Sc3nc4ccccc4s3)ncnc2s1	-14.9	12.9*	-3.4	2.0	1.6	1.6	1.6
C=CCOc1cccc(/C=C2\C(=O)N(Cc3ccc(C)cc3)C(C)=C2C(=O)OC)c1	7.1	17.8*	3.1	5.4	-0.1	-19.9	4.2
c1ccc2nc(-c3nc4ccccc4o3)ccc2c1	-20.2	1.2	-0.2	1.7	.	8.2	.
Cc1ccc(C(=O)NCCSCc2ccc(Cl)cc2Cl)cc1[N+](=O)[O-]	1.6	14.1*	-1.6	3.5	0.2	-38.6	1.4
COn1c(SCc2cccc(Cl)c2)nc2ccccc2c1=O	20.7	4.7	-0.9	2.3	-2.5	2.0	.
Cc1ccc(C(c2nnnn2C2CCCC2)N2CCc3ccccc32)cc1 (stereo not drawn)	-6.9	12.3*	-3.2	4.1	-0.3	-44.9	3.7
COc1ccc(N(CC(=O)NCc2ccc(C)cc2)S(=O)(=O)c2c(C)nn(C)c2C)cc1	1.3	15.1*	-0.4	5.0	-0.4	-29.1	2.6
OC(COc1ccc(CNCCc2ccccc2F)cc1)CN1CCCCC1 (stereo not drawn)	.	-0.4	-2.1	2.0	-1.9	.	.
COc1cc(-c2nnc(-c3ccccc3)o2)cc(OC)c1OC	.	23.0*	-3.1	2.9	-0.3	6.0	3.0

Screening data deposited in PubChem by several laboratories.
